Test results reported in ChEMBL document CHEMBL1132336, “Synthesis, evaluation, and comparative molecular field analysis of 1-phenyl-3-amino-1,2,3,4-tetrahydronaphthalenes as ligands for histamine H(1) receptors” (J Med Chem, 1999).

How the values were obtained:
Cavia porcellus = species: Cavia porcellus; test: Compound was tested for the displacement of [3H]mepyramine from Histamine H1 receptor by competition binding assay.
How it was run: (§1)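 Membranes from guinea pig brain minus cerebellum (P2 fraction, pre-incubated 15 min at 25 °C, stored at –80 °C). Competition with 2 nM [3H]mepyramine in 50 mM Na+K+-phosphate pH 7.4, 1 h at 30 °C, triplicate tubes. Nonspecific binding defined with 20.0 μM triprolidine. Bound ligand collected on GF/B glass fibre filters, rinsed three times with cold buffer and counted by liquid scintillation.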

[1] = biological target: Histamine H1 receptor (Cavia porcellus) (UniProt P31389); test: Compound was tested for the displacement of [3H]mepyramine from Histamine H1 receptor by competition binding assay; how it was run: as §1
Chain of Histamine H1 receptor (Cavia porcellus) (P31389 whole entry): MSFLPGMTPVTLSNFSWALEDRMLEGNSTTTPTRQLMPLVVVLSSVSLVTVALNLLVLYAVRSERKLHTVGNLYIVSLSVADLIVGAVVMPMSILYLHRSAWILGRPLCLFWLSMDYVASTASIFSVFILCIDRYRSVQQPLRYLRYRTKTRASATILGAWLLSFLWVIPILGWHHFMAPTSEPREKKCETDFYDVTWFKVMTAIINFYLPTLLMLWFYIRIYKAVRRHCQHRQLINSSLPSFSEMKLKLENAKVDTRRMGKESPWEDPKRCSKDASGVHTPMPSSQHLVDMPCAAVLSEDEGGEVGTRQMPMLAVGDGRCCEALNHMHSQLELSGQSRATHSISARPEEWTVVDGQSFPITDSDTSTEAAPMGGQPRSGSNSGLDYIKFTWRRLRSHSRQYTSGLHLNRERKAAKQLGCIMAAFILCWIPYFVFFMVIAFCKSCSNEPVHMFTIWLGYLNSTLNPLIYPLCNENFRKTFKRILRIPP

Row | SMILES | K0.5 (Cavia porcellus) [nM] | K0.5 [1] [nM]
1 | CN(C)C1Cc2ccccc2C(c2ccccc2)C1 (stereo in doubt; 1b) | 19.1 | 
2 | CN(C)C1Cc2ccccc2C(c2ccccc2)C1 (stereo in doubt; 1c) | 2.45 | 
3 | C[N+](C)(C)C1Cc2ccccc2C(c2ccccc2)C1 (stereo in doubt; 25) | 107 | 
4 | CN(C)C1Cc2ccccc2C(C)(c2ccccc2)C1 (stereo in doubt; 14) | 40 | 
5 | CN1[C@@H]2CC[C@H]1C[C@@H](OC(=O)C(CO)c1ccccc1)C2 (some centres not stated) | 580 | 
6 | CN(C)CC[C@H](c1ccc(Cl)cc1)c1ccccn1 |  | 61.6
7 | CCN(CC)C1Cc2ccccc2C(c2ccccc2)C1 (configuration not stated) | 13.3 | 
8 | Cc1ccccc1C1CC(N(C)C)Cc2ccccc21 (configuration not stated) | 12.7 | 
9 | Cc1ccc(C2CC(N(C)C)Cc3ccccc32)cc1 (configuration not stated) | 5 | 
10 | OC(CCCN1CCN(c2ncc(F)cn2)CC1)c1ccc(F)cc1 (configuration not stated) |  | 548
11 | CC(C)(C)[C@]1(O)CCN2C[C@H]3c4ccccc4CCc4cccc(c43)[C@@H]2C1 | 405 | 
12 | Nc1ccc2c3c(cccc13)-c1ccccc1-2 | 4000 | 
13 | CN(C)c1ccc2c3c(cccc13)-c1ccccc1-2 | 4000 | 
14 | CN(C)C1CCc2ccccc2C(c2ccccc2)C1 (stereo in doubt; 10) | 217 | 
15 | CNC1Cc2ccccc2C(c2ccccc2)C1 (configuration not stated) | 64 | 
16 | CN(C)C1Cc2ccccc2C(c2ccccc2Cl)C1 (configuration not stated) | 42.7 | 

Row | SMILES | K0.5 (Cavia porcellus) [nM] | K0.5 [1] [nM]
17 | C=CCN1CC[C@@]2(C)c3cc(O)ccc3C[C@H]1[C@H]2C | 2000 | 
18 | CN(C)C1Cc2ccccc2C(c2ccccc2)C1 (stereo in doubt; 1a) | 1.07 | 
19 | CN(C)C1CCc2ccccc2C1c1ccccc1 (stereo in doubt; 8) | > 2000 | 
20 | CN(C)C1Cc2ccccc2C(c2ccccc2)C1 (stereo in doubt; 1d) | 111 | 
21 | CN(C)C1Cc2ccccc2C(C)(c2ccccc2)C1 (stereo in doubt; 15) | 4.4 | 
22 | CN(C)C1Cc2cc(Cl)c(O)cc2C(c2ccccc2)C1 (stereo in doubt; 2) |  | 1.47
23 | CN(C)C1CCc2ccccc2C1 (configuration not stated) | 75 | 
24 | Cc1ccc(/C(=C\CN2CCCC2)c2ccccn2)cc1 |  | 0.46
25 | C[N+](C)(C)C1Cc2ccccc2C(c2ccccc2)C1 (stereo in doubt; 3) | 120 | 
26 | CN(C)C1Cc2cc(O)c(O)cc2C(c2ccccc2)C1 (stereo in doubt; 13) | 11.8 | 
27 | CN(C)CC[C@@H](c1ccc(Cl)cc1)c1ccccn1 |  | 1.16
28 | CN(C)C1Cc2ccccc2C(c2ccc(F)cc2)C1 (configuration not stated) | 2.3 | 
29 | CN(C)C1Cc2cc(O)c(O)cc2C(c2ccccc2)C1 (stereo in doubt; 12) | 69 | 
30 | CN(C)CCOC(c1ccccc1)c1ccccc1 |  | 6.1
31 | CN(C)CC/C=C1/c2ccccc2COc2ccccc21 |  | 0.16
32 | CN(C)C1Cc2ccccc2C(c2ccc(Cl)cc2)C1 (configuration not stated) | 4.4 | 
